The source made the active and inactive calls. The rule behind the calls is not given here.
Columns and labels:
Format in all cases: cell-based
[1] = molecular target: Cystic fibrosis transmembrane conductance regulator (Homo sapiens, UniProt P13569, F508DEL); experiment: Corrector activity at human CFTR deltaF508 mutant expressed in FRT cells assessed as iodide influx; settings: read-out: Kd
Summary of the method: (§1)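 FRT epithelial cells stably co-expressing human ΔF508-CFTR and halide sensor YFP-H148Q/I152L; grown 24 h at 37°C, then 20 h with compound. PBS wash, then forskolin 20 μM plus genistein 50 μM for 20 min. Fluorescence read 2 s baseline, then 12 s after iodide-substituted PBS addition; influx rate from exponential fit of final 11.5 s, normalized to initial fluorescence; DMSO vehicle negative control.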

[2] = tested on: Cystic fibrosis transmembrane conductance regulator (Homo sapiens), P13569 [F508del]; experiment: Corrector activity at human CFTR deltaF508 mutant expressed in FRT cells assessed as iodide influx at 25 uM; summary of the method: as §1
Cystic fibrosis transmembrane conductance regulator (Homo sapiens), P13569 [F508del], sequence (P13569 as listed by the source): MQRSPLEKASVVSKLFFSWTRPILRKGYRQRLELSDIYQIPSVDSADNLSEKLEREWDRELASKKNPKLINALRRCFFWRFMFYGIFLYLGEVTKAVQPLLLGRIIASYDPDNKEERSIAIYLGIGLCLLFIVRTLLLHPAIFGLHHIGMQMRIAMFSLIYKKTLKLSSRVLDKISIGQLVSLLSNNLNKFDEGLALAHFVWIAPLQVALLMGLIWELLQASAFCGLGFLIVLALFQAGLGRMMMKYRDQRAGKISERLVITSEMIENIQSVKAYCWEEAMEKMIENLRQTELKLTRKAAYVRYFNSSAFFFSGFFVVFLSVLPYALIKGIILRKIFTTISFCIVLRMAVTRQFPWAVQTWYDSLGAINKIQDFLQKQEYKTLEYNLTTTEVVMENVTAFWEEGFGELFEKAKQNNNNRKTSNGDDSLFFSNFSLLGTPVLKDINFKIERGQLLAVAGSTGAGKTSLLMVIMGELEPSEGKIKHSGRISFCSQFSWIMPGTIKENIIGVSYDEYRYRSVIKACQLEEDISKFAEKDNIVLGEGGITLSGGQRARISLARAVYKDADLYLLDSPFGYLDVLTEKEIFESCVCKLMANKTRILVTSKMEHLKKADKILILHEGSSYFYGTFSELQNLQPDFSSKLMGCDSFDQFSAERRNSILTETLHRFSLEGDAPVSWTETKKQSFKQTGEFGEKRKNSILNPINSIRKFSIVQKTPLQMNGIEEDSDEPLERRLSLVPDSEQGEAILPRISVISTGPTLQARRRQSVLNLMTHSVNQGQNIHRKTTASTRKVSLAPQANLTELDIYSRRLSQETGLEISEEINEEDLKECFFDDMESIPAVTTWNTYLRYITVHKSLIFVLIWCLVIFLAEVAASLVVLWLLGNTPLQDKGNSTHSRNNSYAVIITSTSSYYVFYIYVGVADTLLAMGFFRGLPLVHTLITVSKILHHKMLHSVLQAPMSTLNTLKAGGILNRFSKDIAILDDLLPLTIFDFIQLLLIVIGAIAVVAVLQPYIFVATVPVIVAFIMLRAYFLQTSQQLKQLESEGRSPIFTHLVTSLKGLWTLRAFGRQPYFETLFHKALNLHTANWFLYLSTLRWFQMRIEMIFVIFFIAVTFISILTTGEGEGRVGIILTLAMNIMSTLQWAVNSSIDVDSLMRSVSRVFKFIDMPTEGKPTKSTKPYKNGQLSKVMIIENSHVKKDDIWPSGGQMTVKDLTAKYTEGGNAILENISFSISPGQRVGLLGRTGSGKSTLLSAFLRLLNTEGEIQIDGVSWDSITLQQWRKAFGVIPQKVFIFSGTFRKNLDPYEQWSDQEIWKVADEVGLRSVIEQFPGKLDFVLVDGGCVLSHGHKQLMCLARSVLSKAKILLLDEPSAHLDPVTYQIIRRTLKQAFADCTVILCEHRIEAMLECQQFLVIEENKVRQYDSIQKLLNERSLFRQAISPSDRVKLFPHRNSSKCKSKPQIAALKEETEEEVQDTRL

[3] = tested on: Cystic fibrosis transmembrane conductance regulator (Homo sapiens), P13569 [F508del]; experiment: Corrector activity at human CFTR deltaF508 mutant expressed in FRT cells assessed as iodide influx at 10 uM; summary of the method: as §1

Cystic fibrosis transmembrane conductance regulator, sequence (P13569 as listed by the source): as above

## CCCCCCC(=O)Nc1nc(C)c(-c2csc(Nc3cc(OC)ccc3OC)n2)s1
[1]
  EC50: 1100 nM

## Cc1ccc(Nc2nc(-c3sc(NC(=O)c4ccc(Cl)cc4)nc3C)cs2)cc1
[1]
  EC50: 1100 nM

## COc1c(Cl)cccc1Nc1nc(-c2sc(NC(=O)c3ccccc3)nc2C)cs1
[2]
  Activity: Active
[3]
  Activity: Active

## Cc1nc(NC(=O)c2ccc([N+](=O)[O-])cc2)sc1-c1csc(Nc2ccc(Cl)cc2)n1
[1]
  EC50: 800 nM

## COc1ccc(Cl)cc1Nc1nc(-c2sc(NC(=O)C(C)(C)C)nc2C)cs1
[1]
  EC50: 700 nM

## COc1ccc(OC)c(Nc2nc(-c3sc(NC(=O)c4ccc(Cl)cc4)nc3C)cs2)c1
[1]
  EC50: 1100 nM

## COc1ccc(Cl)cc1Nc1nc(-c2sc(NC(=O)c3ccccc3)nc2C)cs1
[1]
  EC50: 900 nM
[2]
  Activity: Active
[3]
  Activity: Active

## CCOc1ccccc1Nc1nc(-c2sc(NC(=O)C(C)(C)C)nc2C)cs1
[1]
  EC50: 800 nM

## Cc1nc(NC(=O)c2ccccc2)sc1-c1csc(Nc2cccc(Cl)c2Cl)n1
[2]
  Activity: Active
[3]
  Activity: Active

## Cc1nc(NC(=O)c2ccc(Cl)cc2)sc1-c1csc(Nc2ccc(Cl)cc2)n1
[1]
  EC50: 1100 nM

Reference: ChEMBL document CHEMBL1144813, “4'-Methyl-4,5'-bithiazole-based correctors of defective delta F508-CFTR cellular processing” (Bioorg Med Chem Lett, 2008)
